# In ChEMBL document CHEMBL2062373, “Discovery of pyrroloaminopyrazoles as novel PAK inhibitors” (J Med Chem, 2012):
# pEC50, pIC50: −log10 of the molar value.
# Tests used:
# [1] = target: Serine/threonine-protein kinase PAK 4 (Homo sapiens, UniProt O96013); experiment: Inhibition of PAK4-mediated GEF-H1 phosphorylation at Ser810 by cell based assay; settings: read-out: EC50
# [2] = Octanol/buffer partition coefficient, log D of the compound at pH 7.4; format: physicochemical
# [3] = Metabolic stability in human liver microsomes assessed as extraction ratio; format: ADME, Microsome; settings: read-out: ERH
# [4] = Efflux ratio of permeability from basolateral to apical side over apical to basolateral side in human Caco2 cells; format: ADME, cell-based; settings: Caco-2
# [5] = system: HCT-116; experiment: Antitumor activity against human HCT116 cells xenografted in mouse assessed as tumor growth inhibition at 12.5 mg/kg, po BID for 15 days; format: functional; settings: HCT-116, 360 h, read-out: TGI
# Summary of the method: (§1)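 HCT-116 colon carcinoma xenografts in mice. Compound given orally twice daily. Efficacy expressed as percent tumour growth inhibition (TGI).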
# [6] = system: HCT-116; experiment: Antitumor activity against human HCT116 cells xenografted in mouse assessed as tumor growth inhibition at 20 mg/kg, po BID for 15 days; format: functional; settings: HCT-116, 360 h, read-out: TGI; summary of the method: as §1
# [7] = Clearance in rat at 5 mg/kg, iv and 10 mg/kg, po; format: ADME, organism-based; settings: in vivo
# [8] = Volume of distribution at steady state in rat at 5 mg/kg, iv and 10 mg/kg, po; format: ADME, organism-based; settings: in vivo, read-out: Vdss
# [9] = Half life in rat at 5 mg/kg, iv and 10 mg/kg, po; format: ADME, organism-based; settings: in vivo
# [10] = Oral bioavailability in rat at 10 mg/kg; format: ADME, organism-based; settings: in vivo
# [11] = system: Mus musculus; experiment: Free dug level in mouse xenografted with human M24 cells at 3.75 mg/kg, po BID for 15 days; format: ADME, organism-based; set-up: dose 3.75 mg/kg, route oral; settings: in vivo, 360 h
# [12] = Antitumor activity against human M24 cells xenografted in mouse assessed as tumor growth inhibition at 3.75 mg/kg, po BID for 15 days; format: functional; settings: M24, 360 h, read-out: TGI
# [13] = system: Mus musculus; experiment: Free dug level in mouse xenografted with human M24 cells at 7.5 mg/kg, po BID for 15 days; format: ADME, organism-based; set-up: dose 7.5 mg/kg, route oral; settings: in vivo, 360 h
# Summary of the method: (§2)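 The read-out is free drug exposure, reported as unbound average concentration (free Cave) in nM. It was obtained from mice dosed orally at the stated regimen, sid or bid, during the xenograft efficacy study.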
# [14] = Antitumor activity against human M24 cells xenografted in mouse assessed as tumor growth inhibition at 7.5 mg/kg, po BID for 15 days; format: functional; settings: M24, 360 h, read-out: TGI
# [15] = system: Mus musculus; experiment: Free dug level in mouse xenografted with human M24 cells at 15 mg/kg, po BID for 15 days; format: ADME, organism-based; set-up: dose 15 mg/kg, route oral; settings: in vivo, 360 h; summary of the method: as §2
# [16] = Antitumor activity against human M24 cells xenografted in mouse assessed as tumor growth inhibition at 15 mg/kg, po BID for 15 days; format: functional; settings: M24, 360 h, read-out: TGI
# [17] = target: T1, Serine/threonine-protein kinase D3 (Homo sapiens) (UniProt O94806); experiment: Inhibition of PKD3; settings: concentration not given here
# T1 sequence (whole entry): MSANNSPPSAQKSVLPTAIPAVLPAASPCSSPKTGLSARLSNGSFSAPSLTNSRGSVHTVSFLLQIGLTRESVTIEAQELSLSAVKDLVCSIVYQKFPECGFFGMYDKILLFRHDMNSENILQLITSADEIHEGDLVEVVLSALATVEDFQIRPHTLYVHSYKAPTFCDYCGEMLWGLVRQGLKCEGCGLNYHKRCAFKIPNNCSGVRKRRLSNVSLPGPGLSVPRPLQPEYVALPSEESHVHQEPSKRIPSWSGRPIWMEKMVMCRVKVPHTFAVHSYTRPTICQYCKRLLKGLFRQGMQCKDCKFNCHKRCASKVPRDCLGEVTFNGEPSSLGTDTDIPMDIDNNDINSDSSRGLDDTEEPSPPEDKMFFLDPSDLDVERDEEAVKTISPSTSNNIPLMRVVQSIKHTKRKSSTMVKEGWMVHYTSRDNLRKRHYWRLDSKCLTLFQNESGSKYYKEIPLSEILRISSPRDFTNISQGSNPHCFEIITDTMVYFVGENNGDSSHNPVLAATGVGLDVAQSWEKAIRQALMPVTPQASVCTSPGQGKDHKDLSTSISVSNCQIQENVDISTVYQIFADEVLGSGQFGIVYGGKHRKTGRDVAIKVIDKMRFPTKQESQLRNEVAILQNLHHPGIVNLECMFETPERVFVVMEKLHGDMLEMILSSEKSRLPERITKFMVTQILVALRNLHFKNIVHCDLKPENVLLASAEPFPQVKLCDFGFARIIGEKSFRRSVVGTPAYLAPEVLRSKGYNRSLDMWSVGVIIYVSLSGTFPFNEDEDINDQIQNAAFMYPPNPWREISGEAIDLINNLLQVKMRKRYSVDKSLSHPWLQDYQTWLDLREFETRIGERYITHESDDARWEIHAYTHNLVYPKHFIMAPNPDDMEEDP
# [18] = target: Mitogen-activated protein kinase 3 (Homo sapiens) (UniProt P27361); experiment: Inhibition of ERK1; settings: concentration not given here
# [19] = species: Homo sapiens; experiment: Inhibition of PCTAIRE; settings: concentration not given here
# [20] = target: AMP-activated protein kinase, AMPK (Homo sapiens) (UniProt P54646+O43741+P54619+Q9UGJ0+Q9Y478+Q13131+Q9UGI9); experiment: Inhibition of AMPK at 1000 nM; format: protein-complex assay
# [21] = target: T2, Mitogen-activated protein kinase 1 (Homo sapiens, UniProt P28482); experiment: Inhibition of Erk2 at 1000 nM
# [22] = target: T3, Glycogen synthase kinase-3 beta (Homo sapiens, UniProt P49841); experiment: Inhibition of GSK3beta at 1000 nM
# Target sequence in this assay (P49841 whole entry, looked up): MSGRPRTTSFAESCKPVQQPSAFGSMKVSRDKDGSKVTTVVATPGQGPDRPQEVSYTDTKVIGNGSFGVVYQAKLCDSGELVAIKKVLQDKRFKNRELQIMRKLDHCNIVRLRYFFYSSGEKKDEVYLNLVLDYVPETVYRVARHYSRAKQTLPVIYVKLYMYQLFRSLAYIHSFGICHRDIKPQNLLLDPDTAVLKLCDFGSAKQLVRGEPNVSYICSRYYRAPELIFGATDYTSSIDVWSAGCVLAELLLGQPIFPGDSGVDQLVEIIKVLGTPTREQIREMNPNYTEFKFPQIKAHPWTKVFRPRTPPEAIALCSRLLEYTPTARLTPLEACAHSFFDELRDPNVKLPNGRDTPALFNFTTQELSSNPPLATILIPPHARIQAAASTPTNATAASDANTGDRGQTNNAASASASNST
# [23] = species: Homo sapiens; experiment: Inhibition of RSK at 1000 nM
# [24] = species: Homo sapiens; experiment: Inhibition of PKA at 1000 nM
# [25] = target: T2, Mitogen-activated protein kinase 1; experiment: Inhibition of Erk2
# [26] = target: Serine/threonine-protein kinase MARK1 (Homo sapiens, UniProt Q9P0L2); experiment: Inhibition of MARK1
# [27] = Oral bioavailability in dog; format: ADME, organism-based, Canis lupus familiaris; settings: in vivo
# [28] = Clearance in dog; format: ADME, organism-based, Canis lupus familiaris; settings: in vivo
# [29] = Half life in dog; format: ADME, organism-based, Canis lupus familiaris; settings: in vivo
# [30] = target: Cyclin-dependent kinase 2 (Homo sapiens, UniProt P24941)
# [31] = target: T3, Glycogen synthase kinase-3 beta
# Target sequence in this assay (P49841 whole entry): as the sequence (P49841 whole entry, looked up) above
# T2 sequence (P28482 whole entry): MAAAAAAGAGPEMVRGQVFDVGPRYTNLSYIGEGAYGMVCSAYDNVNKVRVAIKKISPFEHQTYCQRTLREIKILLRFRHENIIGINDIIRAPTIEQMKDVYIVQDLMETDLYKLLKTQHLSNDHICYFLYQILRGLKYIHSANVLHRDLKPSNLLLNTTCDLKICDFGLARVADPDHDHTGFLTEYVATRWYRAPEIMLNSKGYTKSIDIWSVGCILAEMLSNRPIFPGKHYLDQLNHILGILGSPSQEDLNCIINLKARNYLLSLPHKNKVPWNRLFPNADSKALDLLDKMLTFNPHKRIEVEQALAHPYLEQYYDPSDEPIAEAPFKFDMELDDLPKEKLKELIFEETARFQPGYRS
# Chain of Serine/threonine-protein kinase MARK1 (Q9P0L2 whole entry): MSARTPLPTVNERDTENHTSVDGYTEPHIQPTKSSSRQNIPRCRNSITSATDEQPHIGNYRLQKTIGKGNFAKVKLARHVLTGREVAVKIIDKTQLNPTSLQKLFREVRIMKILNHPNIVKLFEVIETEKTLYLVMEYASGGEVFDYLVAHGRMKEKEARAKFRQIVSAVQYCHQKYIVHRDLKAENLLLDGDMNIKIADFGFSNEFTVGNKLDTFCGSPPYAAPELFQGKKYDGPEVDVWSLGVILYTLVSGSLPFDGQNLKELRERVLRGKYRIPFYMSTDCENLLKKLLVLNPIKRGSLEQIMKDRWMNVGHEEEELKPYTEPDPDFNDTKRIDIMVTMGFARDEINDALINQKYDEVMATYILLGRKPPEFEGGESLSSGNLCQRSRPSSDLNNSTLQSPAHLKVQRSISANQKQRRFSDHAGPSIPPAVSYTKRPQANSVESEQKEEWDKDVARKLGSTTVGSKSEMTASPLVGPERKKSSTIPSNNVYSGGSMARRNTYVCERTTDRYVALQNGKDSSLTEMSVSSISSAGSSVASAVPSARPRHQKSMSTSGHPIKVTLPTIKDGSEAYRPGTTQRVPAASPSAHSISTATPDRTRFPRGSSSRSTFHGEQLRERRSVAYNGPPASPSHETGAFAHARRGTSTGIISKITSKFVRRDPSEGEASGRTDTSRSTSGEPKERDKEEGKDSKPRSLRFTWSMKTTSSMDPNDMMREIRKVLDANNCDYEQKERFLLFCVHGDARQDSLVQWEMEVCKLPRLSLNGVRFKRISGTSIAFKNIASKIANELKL
# Chain of Mitogen-activated protein kinase 3 (Homo sapiens) (P27361 whole entry): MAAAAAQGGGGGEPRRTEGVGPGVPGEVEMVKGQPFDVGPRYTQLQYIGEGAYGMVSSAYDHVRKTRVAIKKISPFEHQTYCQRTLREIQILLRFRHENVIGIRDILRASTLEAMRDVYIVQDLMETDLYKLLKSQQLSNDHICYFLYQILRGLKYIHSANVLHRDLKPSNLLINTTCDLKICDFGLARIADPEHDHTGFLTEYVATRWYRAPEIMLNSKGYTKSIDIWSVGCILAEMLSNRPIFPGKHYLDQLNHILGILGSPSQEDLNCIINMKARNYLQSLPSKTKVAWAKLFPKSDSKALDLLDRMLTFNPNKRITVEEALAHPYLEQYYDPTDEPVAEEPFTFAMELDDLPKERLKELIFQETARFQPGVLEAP
# Chain of Serine/threonine-protein kinase PAK 4 (O96013 whole entry): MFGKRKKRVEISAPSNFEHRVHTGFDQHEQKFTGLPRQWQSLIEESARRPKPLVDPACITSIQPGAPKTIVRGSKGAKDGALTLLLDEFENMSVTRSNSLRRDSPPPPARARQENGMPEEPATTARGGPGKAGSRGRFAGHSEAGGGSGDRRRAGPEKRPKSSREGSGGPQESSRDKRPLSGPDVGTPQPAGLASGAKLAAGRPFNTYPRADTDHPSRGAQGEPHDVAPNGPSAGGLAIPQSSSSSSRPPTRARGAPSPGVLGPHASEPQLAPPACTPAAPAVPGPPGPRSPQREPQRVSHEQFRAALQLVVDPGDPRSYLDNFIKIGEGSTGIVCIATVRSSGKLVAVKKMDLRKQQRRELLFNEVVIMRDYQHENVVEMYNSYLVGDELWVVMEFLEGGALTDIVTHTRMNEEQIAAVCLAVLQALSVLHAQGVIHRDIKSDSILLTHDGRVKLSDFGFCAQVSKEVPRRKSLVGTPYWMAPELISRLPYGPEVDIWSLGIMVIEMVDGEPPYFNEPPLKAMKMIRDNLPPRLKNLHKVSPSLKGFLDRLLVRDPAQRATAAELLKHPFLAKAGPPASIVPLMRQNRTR
compound,measurement,setting,value
CN(C)C[C@@H](OC(=O)N1Cc2c(NC(=O)C(C)(C)C)n[nH]c2C1(C)C)c1ccccc1,pEC50,[1],8.40
same,logD,[2],2.52
same,hepatic extraction ratio,[3],0.44
same,efflux ratio,[4],9.9
same,inhibition in vivo at 12.5 mg/kg,[5],37%
same,inhibition in vivo at 20 mg/kg,[6],52%
same,clearance,[7],52 mL/min/kg
same,Vd,[8],2.8 L/kg
same,half-life,[9],0.8 h
same,bioavailability,[10],15%
same,Drug uptake(free),[11],5.3 nM
same,inhibition in vivo at 3.75 mg/kg,[12],41%
same,Drug uptake(free),[13],28.3 nM
same,inhibition in vivo at 7.5 mg/kg,[14],61%
same,Drug uptake(free),[15],50.5 nM
same,inhibition in vivo at 15 mg/kg,[16],68%
same,inhibition,[17],> 40%
same,inhibition,[18],> 40%
same,inhibition,[19],> 40%
same,inhibition,[20],> 70%
same,inhibition,[21],> 70%
same,inhibition,[22],> 70%
same,inhibition,[23],> 70%
same,inhibition,[24],> 70%
same,pIC50,[25],6.77
same,pIC50,[26],6.94
same,bioavailability,[27],20%
same,clearance,[28],12 mL/min/kg
same,half-life,[29],2.2 h
same,pIC50,[30],6.35
same,pIC50,[31],6.64
